Laboratory results reported in ChEMBL document CHEMBL3868636, “New glutathione peroxidase mimetics-Insights into antioxidant and cytotoxic activity” (Bioorg Med Chem, 2017).
The source made the active and inactive calls. The calls are words filed in the database; no cut-off is given here.

Tests used:
[1] = Antiproliferative activity against human A549 cells; format: functional, cell-based
[2] = Antioxidant activity assessed as H2O2 scavenging by measuring remaining dithiothreitol level at 0.1 equivalent after 3 mins by 1H NMR spectroscopy relative to control; format: functional
How it was run: (§1)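 Dithiothreitol oxidation by 30% H2O2 (3.0 eq) in CD3OD, catalysed by Se compound at 0.1 equiv. 1H NMR spectra taken right after H2O2 addition and then at set intervals. Remaining substrate derived from changes in signal integration.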

[3] = Antioxidant activity assessed as H2O2 scavenging by measuring remaining dithiothreitol level at 0.1 equivalent after 30 mins by 1H NMR spectroscopy relative to control; format: functional; how it was run: as §1
[4] = Cytotoxicity against human MCF7 cells assessed as reduction in cell viability measured after 24 hrs by MTT assay; format: functional, cell-based; details: MCF7, 24 h
How it was run: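 MCF-7 cells grown in MEM with glutamine, non-essential amino acids, gentamycin and 10% heat-inactivated FBS at 37°C, 5% CO2. Seeded at 10^4 cells/well and left 24 h. Compounds at various concentrations or 0.1% DMSO vehicle for 24 h. MTT added for 2 h at 37°C. Formazan read at 540 nm against untreated control. Run in triplicate, IC50 reported.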

[5] = Antioxidant activity assessed as H2O2 scavenging by measuring remaining dithiothreitol level at 0.1 equivalent after 5 mins by 1H NMR spectroscopy relative to control; format: functional; how it was run: as §1
[6] = Cytotoxicity against human DU145 cells assessed as reduction in cell viability measured after 24 hrs by SRB assay; format: functional, cell-based; details: DU-145, 24 h
How it was run: (§2)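 DU-145 cells grown in MEM with 10% FBS, glutamine and pyruvate. PNT1A cells grown in RPMI 1640 with serum. Both seeded at 6.0 x 10^3 cells/well for 24 h, then treated 24 h with graded concentrations up to 40. Triplicate, IC50 calculated.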

[7] = Antioxidant activity assessed as H2O2 scavenging by measuring remaining dithiothreitol level at 0.1 equivalent after 60 mins by 1H NMR spectroscopy relative to control; format: functional; how it was run: as §1
[8] = Antioxidant activity assessed as H2O2 scavenging by measuring remaining dithiothreitol level after 15 mins at 0.1 equivalent by 1H NMR spectroscopy relative to control; format: functional; how it was run: as §1
[9] = Cytotoxicity against human PNT1A cells assessed as reduction in cell viability measured after 24 hrs by SRB assay; format: toxicity, cell-based; how it was run: as §2
DU-145 = assay: Inhibition of Akt-phosphorylation in human DU145 cells at 40 uM measured after 0.5 to 2 hrs by Western blot analysis; format: cell-based
How it was run: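 Cells treated with 40 μM compound for different times. Floating and attached cells lysed in Tris-HCl pH 7.5/NaCl/Triton X-100/SDS for 40 min on ice. Lysates run on 10–12% SDS-PAGE and blotted to PVDF. Primary antibody applied 1 h at room temperature, detection by ECL. p-Akt quantified by densitometry and normalised to β-actin.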

SMILES | IC50 [1] | Activity [2] | Activity [3] | IC50 [4] | Activity [5] | IC50 [6] | Activity [7] | Activity [8] | IC50 at 24 h [9] | inhibition (DU-145)
O=C(O)c1ccc(NC(=O)c2ccccc2[Se][Se]c2ccccc2C(=O)Nc2ccc(C(=O)O)cc2)cc1 | 20 µM |  |  |  |  |  |  |  |  | 
CCCCn1[se]c2ccccc2c1=O |  | 81% | 32% | 13.8 µM | 59% | 20.8 µM | 29% | 41% | > 40 µM | 
CCCCNC(=O)c1ccccc1[Se][Se]c1ccccc1C(=O)NCCCC |  | 93% | 77% | > 500 µM | 88% | > 40 µM | 73% | 82% |  | 
O=C(NC1CCCCC1)c1ccccc1[Se][Se]c1ccccc1C(=O)NC1CCCCC1 |  | 92% | 65% | 90 µM | 85% | > 40 µM | 54% | 75% |  | 
Cn1[se]c2ccccc2c1=O |  | 78% | 11% | 32.7 µM | 65% | 30.2 µM | 0% | 35% | > 40 µM | 
CC(C)CCNC(=O)c1ccccc1[Se][Se]c1ccccc1C(=O)NCCC(C)C |  | 65% | 31% | > 500 µM | 49% | > 40 µM | 21% | 38% |  | 
O=c1c2ccccc2[se]n1C1CCCCC1 |  | 75% | 55% | 7.31 µM | 69% | 5.71 µM | 44% | 62% | > 40 µM | Active
CC(C)CCn1[se]c2ccccc2c1=O |  | 77% | 28% | 29 µM | 58% | 30.4 µM | 13% | 42% | > 40 µM | Active
O=c1c2ccccc2[se]n1-c1ccccc1 |  | 84% | 58% |  | 75% |  | 52% | 64% |  | 
C=CCNC(=O)c1ccccc1[Se][Se]c1ccccc1C(=O)NCC=C |  | 59% | 0% | 125 µM | 36% | 20.4 µM | 0% | 12% |  | 
C=CCn1[se]c2ccccc2c1=O |  | 76% | 53% | 25.7 µM | 69% | 10.3 µM | 41% | 58% | > 40 µM | 
